What was measured:
E. coli strain pb3 [1] = assay: Growth curve inhibition, clinical strain pb3; assay type: cell-based, Escherichia coli; details: for Effect on growth of pb3 (in words): AMP at 40 µM; for Concentration giving significant growth inhibition of pb3: 2-fold serial dilution 40 to 5 µM, triplicates, compared with WT peptide
Method in brief: (§1)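 Overnight E. coli clinical isolate cultures in Mueller–Hinton broth (150 rpm, 37°C) diluted 1:100 in MHB, with test peptide at 40 µM or in a 2-fold series from 40 to 5 µM, in triplicate. OD600 read every 30 min for 24 h with continuous shaking. Log-phase linear values were log2-transformed against time, slope taken as growth rate, normalized to a no-peptide control, and compared with wild-type peptide by Student's t test.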

E. coli strain pb15 [2] = assay: Growth curve inhibition, clinical strain pb15; assay type: cell-based, Escherichia coli; details: for Effect on growth of pb15 (in words): AMP at 40 µM
Method in brief: as §1

E. coli strain pb35 = assay: Growth curve inhibition, clinical strain pb35; assay type: cell-based, Escherichia coli; details: for Effect on growth of pb35 (in words): AMP at 40 µM
Method in brief: as §1

[3] = test system: clinically derived E. coli strains pb3, pb15 and pb35; assay: Growth inhibition across the clinical strains pb3, pb15 and pb35; assay type: cell-based, Escherichia coli; details: AMP at 40 µM
Method in brief: as §1

E. coli strain pb3 [4] = details: strain pb3, urinary tract infection; ref Basra et al. 15; cited from earlier work
E. coli strain pb5 = details: strain pb5, respiratory; ref Basra et al. 15; cited from earlier work
E. coli strain pb15 [5] = details: strain pb15, blood; ref Basra et al. 15; cited from earlier work
[6] = 2-fold serial dilution 40 to 5 µM, triplicates, compared with WT peptide

Row | Molecule | Effect on growth of pb3 (in words) (E. coli strain pb3 [1]) | Effect on growth of pb15 (in words) (E. coli strain pb15 [2]) | Effect on growth of pb35 (in words) (E. coli strain pb35) | Concentration giving significant growth inhibition of pb3 (E. coli strain pb3 [1]) | Growth inhibition across all three clinical strains (in words) [3] | also measured
1 | ILPWCWPWWPWRR [IndoK5C] | greater effect | reduced but still significant effect | greater effect | – | – | –
2 | ILPWKWPWWPWRR [indolicidin, reference compound] | – | – | – | – | – | Dose-response of growth inhibition of pb3 (in words) (E. coli strain pb3 [1]; serial dilution 40 to 5 µM): not inhibited across the concentrations tested
3 | ILPWDWPWWPWRR [IndoK5D] | – | – | – | 20 µM | equivalent response across all three strains | Concentration giving significant growth inhibition of pb15 (E. coli strain pb15 [2]; [6]): 10 µM
4 | ILPWLWPWWPWRR [IndoK5L] | – | – | – | 20 µM | equivalent response across all three strains | Concentration giving significant growth inhibition of pb35 (E. coli strain pb35; [6]): 20 µM
5 | ILPWAWPWWPWRR [IndoK5A] | greater effect | reduced but still significant effect | greater effect | – | – | –
6 | CC(C)(O/N=C(\C(=O)N[C@@H]1C(=O)N2C(C(=O)[O-])=C(C[n+]3ccccc3)CS[C@H]12)c1csc(N)n1)C(=O)O [CAZ, ceftazidime] | – | – | – | – | – | CAZ MIC (E. coli strain pb3 [4]): 4 µg/mL; CAZ MIC (E. coli strain pb5): 0.5 µg/mL; CAZ MIC (E. coli strain pb15 [5]): 128 µg/mL
